# Experimental data pooled from the literature.
# Target: Vasopressin V1a receptor (AVPR1A, Homo sapiens, UniProt P37288)
SMILES,read-out,method,concentration,measurement,result
O=C(Nc1cccnn1)N1CCN([C@@H]2CCOc3cc(C(F)(F)F)ccc32)CC1,ligand displacement,,20 µM,inhibition,5%
CCN(CC)CCCC[C@H](NC(=O)[C@H](CC(C)C)NC(=O)[C@H](C)NC(=O)[C@H](Cc1ccccc1)NC(=O)c1ccc(C(C)(C)C)cc1)C(=O)N[C@@H](CO)C(=O)OC,ligand displacement,radioligand,10 µM,remaining binding,14.6%
COc1ccc(S(=O)(=O)N2CCCCC2)cc1C,ligand displacement,radioligand,10 µM,inhibition,< 30%
Nc1ncc(-c2nc(N3CCOCC3)nc(N3CCOCC3)n2)c(C(F)F)n1,cell-free assay,radioligand,10 µM,remaining signal,104%
Clc1ccc2c(C3CCN(CCc4c[nH]c5ccccc45)CC3)c[nH]c2c1,ligand displacement,radioligand,10 µM,inhibition,2%
C[C@H](C(=O)N[C@H]1COc2ccccc2[C@@H]1S(C)(=O)=O)c1ccc(F)cc1,cell-free assay,,10 µM,inhibition,-23%
COCc1c(-c2cc3cc(C)cc(OC)c3s2)c2c(N)ncnn2c1CN1CCNC(=O)C1,ligand displacement,radioligand,10 µM,inhibition,-11%
CN(CCN1CCC(OC(=O)Nc2ccccc2-c2ccccc2)CC1)C(=O)c1ccc(CN2CCC(C(N)=O)CC2)cc1,ligand displacement,radioligand,1 µM,inhibition,5%
c1ccc(C(NCCNC(c2ccccc2)c2ccccc2)c2ccccc2)cc1,cell-free assay,,10 µM,inhibition,-1%
